We go through three compounds from ChEMBL document CHEMBL1134845, “Syntheses and biological activities of a novel group of steroidal derived inhibitors for human Cdc25A protein phosphatase” (J Med Chem, 2001).

For one assay, the system named is A549. Briefly: Growth inhibitory activity was determined against A549/ATCC cancer cell line of non-small cell lung cancer. The assay is classed as functional, Homo sapiens. The settings on record: Homo sapiens, A549. In short, it runs like this:
(§1)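 NCI 60 human tumour cell line screen run at the National Cancer Institute. Cell growth and viability read with the protein stain sulforhodamine B, which binds basic amino acids of cells left attached after washing. […] MG MID is the mean GI50 calculated over all panels.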

The test system of a further assay is COLO 205. Kind of assay: Growth inhibitory activity was determined against COLO 205 cancer cell line colon cancer. The settings on record: Homo sapiens, COLO 205. The assay is classed as functional, Homo sapiens. The method in brief: as §1
In assay [1] the target is T1, M-phase inducer phosphatase 1 (Homo sapiens) (UniProt P30304).
T1 sequence (whole entry): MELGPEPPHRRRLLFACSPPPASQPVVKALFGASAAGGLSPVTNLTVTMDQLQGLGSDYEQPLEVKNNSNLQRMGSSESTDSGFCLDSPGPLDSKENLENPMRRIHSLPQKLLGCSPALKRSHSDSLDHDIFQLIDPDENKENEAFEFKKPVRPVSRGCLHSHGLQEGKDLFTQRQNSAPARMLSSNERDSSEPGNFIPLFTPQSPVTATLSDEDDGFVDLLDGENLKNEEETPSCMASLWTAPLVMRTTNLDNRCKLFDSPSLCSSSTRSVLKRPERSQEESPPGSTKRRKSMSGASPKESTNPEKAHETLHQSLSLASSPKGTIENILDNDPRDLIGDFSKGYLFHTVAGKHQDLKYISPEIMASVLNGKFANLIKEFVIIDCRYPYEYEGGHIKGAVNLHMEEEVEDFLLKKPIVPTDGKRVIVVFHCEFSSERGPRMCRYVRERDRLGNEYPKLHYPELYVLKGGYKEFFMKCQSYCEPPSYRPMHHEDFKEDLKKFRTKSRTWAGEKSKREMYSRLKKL
Kind of assay: Inhibitory activity tested against cell division cycle 25A (assay using p-nitro phenyl phosphate (pNPP) as substrate).

The target in assay [2] is T1, M-phase inducer phosphatase 1 (Homo sapiens). Kind of assay: (§2) Inhibitory activity tested against cell division cycle 25A (assay using fluorescein diphosphate (FDP) as substrate). The method in brief:
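Recombinant human GST-Cdc25A fusion protein, each batch calibrated so that FDP was dephosphorylated linearly over 20 min. Fluorescein diphosphate was the substrate. Reactions ran 15 min at 25 °C in the dark and were stopped with sodium orthovanadate. Fluorescein monophosphate was read at 485 nm excitation and 530 nm emission. IC50 came from at least two independent runs, each in triplicate.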

In assay [3] the test system is HT-29. Briefly: Inhibition of colon cancer in HT-29 cancer cell lines. The settings on record: Homo sapiens. The assay is classed as functional. In short, it runs like this: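 Soft agar clonogenic assay of anchorage-independent growth, using HT-29 colon and A549 lung adenocarcinoma cells. The value is the compound concentration that cut colony number to 50% of control.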

The subject of another assay is HCC 2998. Briefly: Growth inhibitory activity was determined against HCC2998 cancer cell line colon cancer. Type of assay: functional, Homo sapiens. The settings on record: Homo sapiens, HCC 2998. In short, it runs like this: as §1
Another assay relates to LOX IMVI. Briefly: Growth inhibitory activity was determined against LOX IMVI cancer cell line of melanoma. Type of assay: functional, Homo sapiens. The settings on record: Homo sapiens, LOX IMVI. The method in brief: as §1
Assay [4] has as its system OVCAR-3. Briefly: Inhibition of Ovarian cancer in OVCAR-3 cancer cell lines. Type of assay: functional. The settings on record: Homo sapiens.
In the next assay the test system is NCI-H23. Briefly: Growth inhibitory activity was determined against NCI-H23 cancer cell line of non-small cell lung cancer. The assay is classed as functional, Homo sapiens. The settings on record: Homo sapiens, NCI-H23. In short, it runs like this:
as §1

A further assay concerns NCI-H522. Briefly: Growth inhibitory activity was determined against NCI-H522 cancer cell line of non-small cell lung cancer. Type of assay: functional. The settings on record: Homo sapiens. The method in brief: as §1
Assay [5] deals with NCI/ADR-RES. Kind of assay: Inhibition of Breast cancer in NCI/ADR-RES cancer cell lines. Type of assay: functional. The settings on record: Homo sapiens.
For assay [6], the system named is OVCAR-8. Kind of assay: Inhibition of Ovarian cancer in OVCAR-8 cancer cell lines. Type of assay: functional. The settings on record: Homo sapiens.
Assay [7] deals with PC-3. Kind of assay: Inhibition of Prostate cancer in PC-3 cancer cell lines. Type of assay: functional. The settings on record: Homo sapiens.
Assay [8] concerns SN12C. Briefly: Inhibition of Renal cancer in SN12C cancer cell lines. The assay is classed as functional. The settings on record: Homo sapiens.
The subject of a further assay is SF-539. Briefly: Growth inhibitory activity was determined against SF-539 cancer cell line of CNS cancer. The assay is classed as functional. The settings on record: Homo sapiens. In short, it runs like this:
as §1

A further assay has as its system SF-268. Kind of assay: Growth inhibitory activity was determined against SF-268 cancer cell line of CNS cancer. The assay is classed as functional. The settings on record: Homo sapiens. In short, it runs like this: as §1
The subject of assay [9] is SK-MEL-5. Briefly: Growth inhibitory activity was determined against SK-MEL-5 cancer cell line of melanoma. The settings on record: Homo sapiens, SK-MEL-5. Type of assay: functional, Homo sapiens. In short, it runs like this:
as §1

Assay [10] deals with T47D. Briefly: Inhibition of Breast cancer in T-47D cancer cell lines. The assay is classed as functional. The settings on record: Homo sapiens.
Assay [11] deals with UO-31. Kind of assay: Inhibition of Renal cancer in UO-31 cancer cell lines. The assay is classed as functional. The settings on record: Homo sapiens.
For a further assay, the system named is U-251. Kind of assay: Growth inhibitory activity was determined against U-251 cancer cell line of CNS cancer. Type of assay: functional. The settings on record: Homo sapiens. The method in brief: as §1
Assay [12] deals with 786-0. Kind of assay: Inhibition of Renal cancer in 786-0 cancer cell lines. The assay is classed as functional. The settings on record: Homo sapiens.
For assay [13], the system named is BT-549 (Homo sapiens). Kind of assay: Inhibition of Breast cancer in BT-549 cancer cell lines.
Assay [14] concerns the target Receptor-type tyrosine-protein phosphatase C, CD45 (Homo sapiens) (UniProt P08575). Briefly: Inhibitory activity tested against human CD45 receptor-type tyrosine-protein phosphatase C.
Assay [15] relates to 786-0. Kind of assay: Growth inhibitory activity was determined against 786-0 cancer cell line of Renal cancer. The assay is classed as functional. The settings on record: Homo sapiens. In short, it runs like this:
as §1

Assay [16] deals with T2, M-phase inducer phosphatase 1 (Homo sapiens, UniProt P30304).
T2 sequence (P30304 whole entry): T1 sequence (whole entry)
Described as §2. In short, it runs like this: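 Recombinant human GST-Cdc25A fusion protein, each batch calibrated so that FDP was dephosphorylated linearly over 20 min. Fluorescein diphosphate was the substrate. Reactions ran 15 min at 25 °C in the dark and were stopped with sodium orthovanadate. IC50 came from at least two independent runs, each in triplicate.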

Assay [17] relates to HT-29. Briefly: Growth inhibitory activity was determined against HT-29 cancer cell line colon cancer. Type of assay: functional, Homo sapiens. The settings on record: Homo sapiens, HT-29. In short, it runs like this: as §1
In assay [18] the test system is NCI/ADR-RES. Kind of assay: Growth inhibitory activity was determined against NCI/ADR-RES cancer cell line of Breast cancer. Type of assay: functional, Homo sapiens. The settings on record: Homo sapiens, NCI/ADR-RES. In short, it runs like this: as §1
Assay [19] concerns OVCAR-8. Kind of assay: Growth inhibitory activity was determined against OVCAR-8 cancer cell line of Ovarian cancer. Type of assay: functional. The settings on record: Homo sapiens. In short, it runs like this: as §1
Assay [20] deals with SN12C. Kind of assay: Growth inhibitory activity was determined against SN12C cancer cell line of Renal cancer. The assay is classed as functional. The settings on record: Homo sapiens. In short, it runs like this: as §1
The test system of assay [21] is SK-MEL-5. Briefly: Growth inhibitory activity was determined against SK-MEL-5 cancer cell line of melanom. Type of assay: functional. The settings on record: Homo sapiens. In short, it runs like this: as §1
Assay [22] concerns UO-31. Briefly: Growth inhibitory activity was determined against UO-31 cancer cell line of Renal cancer. Type of assay: functional. The settings on record: Homo sapiens. In short, it runs like this: as §1
In assay [23] the test system is PC-3. Kind of assay: Growth inhibitory activity was determined against PC-3 cancer cell line of Prostate cancer. Type of assay: functional. The settings on record: Homo sapiens. The method in brief:
as §1

Assay [24] concerns T47D. Kind of assay: Growth inhibitory activity was determined against T-47D cancer cell line of Breast cancer. Type of assay: functional, Homo sapiens. The settings on record: Homo sapiens, T47D. The method in brief:
as §1

The subject of assay [25] is OVCAR-3. Briefly: Growth inhibitory activity was determined against OVCAR-3 cancer cell line of Ovarian cancer. The settings on record: Homo sapiens. Type of assay: functional. In short, it runs like this: as §1
The test system of assay [26] is BT-549 (Homo sapiens). Briefly: Growth inhibitory activity was determined against BT-549 cancer cell line of Breast cancer. The settings on record: Homo sapiens, BT-549.
Assay [27] in a line: Inhibitory activity against PSPTase. In short, it runs like this:
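Human GST-Cdc25A fusion protein, with each batch calibrated for linear dephosphorylation of fluorescein diphosphate over 20 min. Run 15 min at 25 °C in the dark and stopped with sodium orthovanadate. Fluorescein monophosphate read at ex 485/em 530 nm. IC50 from at least two independent determinations, each in triplicate; variation from the mean within ±20%.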

Where only a bound is given, the exact number is not on record here.

Chain of Receptor-type tyrosine-protein phosphatase C, CD45 (Homo sapiens) (P08575 whole entry, looked up): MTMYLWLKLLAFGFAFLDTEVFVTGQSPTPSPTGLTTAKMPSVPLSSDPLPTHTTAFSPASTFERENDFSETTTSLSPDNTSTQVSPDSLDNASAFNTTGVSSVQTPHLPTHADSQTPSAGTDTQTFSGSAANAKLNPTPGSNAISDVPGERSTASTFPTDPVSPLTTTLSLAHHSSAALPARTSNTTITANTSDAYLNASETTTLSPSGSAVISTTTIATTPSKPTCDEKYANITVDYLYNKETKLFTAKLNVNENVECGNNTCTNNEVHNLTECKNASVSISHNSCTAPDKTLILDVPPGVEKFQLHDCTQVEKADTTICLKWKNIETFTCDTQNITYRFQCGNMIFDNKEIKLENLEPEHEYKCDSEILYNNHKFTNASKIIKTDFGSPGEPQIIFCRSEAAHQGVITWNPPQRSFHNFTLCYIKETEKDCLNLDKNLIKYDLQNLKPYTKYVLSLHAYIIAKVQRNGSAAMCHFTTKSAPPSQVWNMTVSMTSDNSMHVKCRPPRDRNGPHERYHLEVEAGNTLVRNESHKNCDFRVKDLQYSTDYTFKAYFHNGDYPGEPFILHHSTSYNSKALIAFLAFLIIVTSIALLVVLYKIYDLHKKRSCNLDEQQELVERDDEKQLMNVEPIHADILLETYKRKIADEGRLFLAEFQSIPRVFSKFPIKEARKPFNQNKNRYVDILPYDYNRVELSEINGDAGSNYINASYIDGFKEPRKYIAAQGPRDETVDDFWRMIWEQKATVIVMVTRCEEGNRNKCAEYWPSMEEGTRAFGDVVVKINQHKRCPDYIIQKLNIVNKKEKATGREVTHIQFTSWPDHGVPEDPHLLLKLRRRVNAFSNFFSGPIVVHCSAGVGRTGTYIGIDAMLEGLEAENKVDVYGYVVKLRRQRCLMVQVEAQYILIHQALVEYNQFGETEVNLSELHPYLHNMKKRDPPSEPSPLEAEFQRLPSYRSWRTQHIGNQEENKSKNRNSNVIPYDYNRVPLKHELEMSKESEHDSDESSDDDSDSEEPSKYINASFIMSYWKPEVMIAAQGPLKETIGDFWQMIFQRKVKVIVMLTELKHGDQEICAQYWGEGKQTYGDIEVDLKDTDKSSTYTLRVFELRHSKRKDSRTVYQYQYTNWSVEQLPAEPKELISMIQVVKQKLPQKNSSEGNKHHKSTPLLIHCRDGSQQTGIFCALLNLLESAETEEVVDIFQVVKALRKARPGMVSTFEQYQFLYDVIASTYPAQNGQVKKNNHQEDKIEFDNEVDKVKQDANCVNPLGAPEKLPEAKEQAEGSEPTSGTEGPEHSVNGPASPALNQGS

Usually GI50 stands for the concentration giving 50% growth inhibition. A higher GI50 goes with less potent growth inhibition. One may read the IC50 as the concentration at which inhibition is half-maximal. `C/C(=C\CCCC#N)[C@H]1CC[C@]2(C)[C@@H]([C@H](C)CCCC(C)C)CC[C@H]2[C@@H]1CC(=O)O`: the GI50 worked out at 7.33 µM in the assay with A549; 5.92 µM in the assay on COLO 205; 6.49 µM in the assay on HT-29 [3]; 4.31 µM in the assay with HCC 2998; 5.91 µM with LOX IMVI; 6.77 µM in the assay on OVCAR-3 [4]. In addition, the 50% growth inhibitory concentration (GI50) with NCI-H23 stood at 7.4 µM; in the assay on NCI-H522, 17.3 µM; in the assay with NCI/ADR-RES [5], 6.44 µM; in the assay on OVCAR-8 [6], 5.53 µM; in the assay with PC-3 [7], 6.34 µM; in the assay with SN12C [8], 7.73 µM. The GI50 with SF-539 is 10.5 µM; in the assay with SF-268, 16.6 µM; with SK-MEL-5 [9], 8.83 µM; with T47D [10], 8.22 µM; with UO-31 [11], 9.55 µM; with U-251, 5.53 µM. Besides, the GI50 with 786-0 [12] was 8.69 µM; in the assay with BT-549 (Homo sapiens) [13], 5.75 µM. The values for the IC50 in [1], in assay [2] and in assay [14] were 9.3 µM, 2.5 µM and 13.2 µM, respectively.
Take `CC(C)CCC[C@@H](C)[C@H]1CC[C@H]2[C@H](CC(=O)O)[C@@H]([C@@]3(C)CCCCC3=O)CC[C@]12C`: the GI50 was 18.5 µM in the assay with 786-0 [15]; 10.8 µM in the assay with A549; above 25 µM with COLO 205; 15.7 µM in the assay on HT-29 [17]; 18.8 µM in the assay with HCC 2998; 16.7 µM in the assay with LOX IMVI. For the same compound, the GI50 is 19 µM in the assay with NCI-H23; above 25 µM in the assay on NCI-H522; 14.6 µM in the assay on NCI/ADR-RES [18]; 13.5 µM in the assay on OVCAR-8 [19]; 13.4 µM with SN12C [20]; above 25 µM in the assay on SF-539. For the same compound, the GI50 in the assay on SF-268 was above 25 µM; in the assay on SK-MEL-5 [21], above 25 µM; with UO-31 [22] it was above 25 µM; in the assay with U-251, 14 µM; with PC-3 [23] it was 16 µM; in the assay with T47D [24], 16.9 µM. Moreover, the values for the GI50 in the assay with OVCAR-3 [25] and in the assay with BT-549 (Homo sapiens) [26] were above 25 µM and 13 µM, respectively. In [16], this compound gave an IC50 of 5.9 µM.
Consider `C=C1[C@@H](O)[C@@H]2O[C@]3(CC[C@H](/C=C/[C@@H](C)[C@@H]4CC(C)=C[C@@]5(O[C@H](C[C@@](C)(O)C(=O)O)CC[C@H]5O)O4)O3)CC[C@H]2O[C@@H]1[C@@H](O)C[C@H](C)[C@H]1O[C@@]2(CCCCO2)CC[C@H]1C` [OKADAIC ACID], for which the IC50 in assay [27] is 0.049 µM. This lies in the double-digit nanomolar range.
